Measured values taken from ChEMBL document CHEMBL1122158, “Agents with potential specificity against melanotic melanoma” (1982).

Key:
[1] = test system: B16; assay: In vivo antitumor activity against B-16 Melanoma after intraperitoneal tumor implantation and then intraperitoneal administration of 75 mg/kg of dose; assay type: functional, Mus musculus
How it was run: (§1)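 B-16 melanoma was implanted intraperitoneally and dosed per NCI protocols. Intraperitoneal treatment began 24 h after implant and was given once daily on days 1-9. Activity was expressed as % T/C, with T/C ≥ 125% taken as statistically significant.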

[2] = test system: PS; assay: In vitro effective dose that causes 50% inhibition of growth of PS cell line - P388 lymphocytic leukemia; details: Mus musculus, read-out: ED50 (the source's name)
[3] = test system: B16; assay: In vivo antitumor activity against B-16 Melanoma after intraperitoneal tumor implantation and then intraperitoneal administration of 100 mg/kg of dose; assay type: functional, Mus musculus; how it was run: as §1
[4] = test system: KB; assay: In vitro effective dose that causes 50% inhibition of growth of KB cell line - human epidermoid carcinoma of the nasopharynx; assay type: functional; details: read-out: ED50 (the source's name)
[5] = test system: A2 (Mus musculus); assay: In vitro effective dose that causes 50% inhibition of growth of A2 cell line - amelanotic melanoma; details: read-out: ED50 (the source's name)
[6] = test system: M2R; assay: In vitro effective dose that causes 50% inhibition of growth of M2R cell line - amelanotic melanoma; assay type: functional; details: Mus musculus, in the assay text read “melanotic melanoma” for “amelanotic melanoma”, read-out: ED50 (the source's name)
How it was run: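 1 × 10^4 cells seeded in a 1:1 DMEM/Ham's F-12 medium with 1.2 g/L NaHCO3, 15 mM HEPES and 10% fetal bovine serum, at 37 °C in 5% CO2. After 24 h, the medium was replaced with fresh medium holding the test agent at various concentrations. Growth was followed for at least 3 more days by trypsinizing and Coulter counting. Net cell increase was expressed as % of control when controls had grown 8-fold.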

[7] = test system: B16; assay: In vivo antitumor activity against B-16 Melanoma after intraperitoneal tumor implantation and then intraperitoneal administration of 150 mg/kg of dose; assay type: functional, Mus musculus; how it was run: as §1

| SMILES | T/C [1] | EC50 [2] | T/C [3] | EC50 [4] | EC50 [5] | EC50 [6] | T/C [7] |
| --- | --- | --- | --- | --- | --- | --- | --- |
| NC(CCCNc1cccc(O)c1)C(=O)O (stereo unspecified) | 104% | 300 µM | 87% | 300 µM | > 100 µM | > 100 µM | 82% |
| NC(CCCNc1ccc(O)cc1)C(=O)O (stereo unspecified) | 122% | 9.5 µM | 98% | 120 µM | 22 µM | 13 µM | 106% |
| NC(CNc1ccc(O)cc1)C(=O)O (stereo unspecified) | 111% | 32 µM | 103% | 140 µM | 54 µM | 24 µM | 101% |
